Laboratory results taken from ChEMBL document CHEMBL3272094 (J Med Chem, 1978).
Values belong to the compound of their own block, whether it stands above or below them. The source made the active and inactive calls. The calls are words filed in the database; no cut-off is given here.

Experiments:
[1] = Competitive inhibition of tyrosine hydroxylase (unknown origin); design: species or system Homo sapiens
[2] = tested on: Rattus norvegicus; experiment: Hypertensive effect in Wistar rat assessed as mean arterial pressure at 10 umol/kg; type: functional, Artery
In short: (§1)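 Rats given 1 or 10 μmol/kg iv as a 0.5 mL/kg saline bolus. Mean arterial pressure recorded and the pressor response corrected for the saline injection artifact. Reserpine groups received 2.5 mg/kg ip at 48 and 24 h before. Phentolamine 10 mg/kg iv was given 1 min before dosing. Means ± SEM, n=3–6.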

[3] = tested on: Rattus norvegicus; experiment: Hypertensive effect in Wistar rat assessed as mean arterial pressure at 1 umol/kg; type: functional, Artery; in short: as §1
[4] = tested on: Rattus norvegicus; experiment: Hypertensive effect in Wistar rat assessed as mean arterial pressure at 10 umol/kg in presence of phentolamine; type: functional, Artery; in short: as §1
[5] = tested on: Rattus norvegicus; experiment: Hypertensive effect in Wistar rat assessed as mean arterial pressure at 10 umol/kg in presence of phentolamine and reserpine; type: functional, Artery; in short: as §1
[6] = tested on: Rattus norvegicus; experiment: Hypertensive effect in Wistar rat assessed as mean pressor response at 1 umol/kg; type: functional; in short: as §1
[7] = tested on: Rattus norvegicus; experiment: Hypertensive effect in Wistar rat assessed as mean pressor response at 1 umol/kg in presence of reserpine; type: functional; in short: as §1
[8] = tested on: Rattus norvegicus; experiment: Hypertensive effect in Wistar rat assessed as mean pressor response at 10 umol/kg; type: functional; in short: as §1
[9] = tested on: Rattus norvegicus; experiment: Hypertensive effect in Wistar rat assessed as mean pressor response at 10 umol/kg in presence of reserpine; type: functional; in short: as §1
[10] = tested on: Rattus norvegicus; experiment: Hypertensive effect in Wistar rat assessed as mean pressor response at 10 umol/kg in presence of phentolamine; type: functional; in short: as §1
[11] = tested on: Rattus norvegicus; experiment: Hypertensive effect in Wistar rat assessed as mean pressor response at 10 umol/kg in presence of phentolamine and reserpine; type: functional; in short: as §1
[12] = tested on: Rattus norvegicus; experiment: Hypertensive effect in Wistar rat assessed as increase in mean arterial pressure at 10 umol/kg relative to control; type: functional, Artery; in short: as §1
[13] = species on record: Cavia porcellus; experiment: Agonist activity at alpha-adrenergic receptor in guinea pig aortic strip assessed as induction of contraction
In short: (§2)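 Spirally cut thoracic aortic strip (3 cm × 2 mm) from male guinea pig (400–900 g), in modified Krebs at 37.0 °C, gassed 95% O2/5% CO2. Initial tension 0.5 g, equilibrated ≥2 h. Isometric contraction recorded over cumulative dose-response curves, with each dose held until the response levelled (10 min). Responses expressed as % of maximum contraction to 10⁻⁴ M norepinephrine added after the last dose.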

[14] = tested on: Rattus norvegicus; experiment: Hypertensive effect in Wistar rat assessed as increase in blood pressure at 20 umol/kg administered repeatedly in presence of reserpine; type: functional
In short: (§3)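 Reserpine-pretreated rat given repeated iv injections of 20 μmol/kg, then 128 μmol/kg infused over 90 s. Arterial blood pressure recorded continuously, including time to return to preinjection level.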

[15] = tested on: Rattus norvegicus; experiment: Hypertensive effect in Wistar rat assessed as increase in blood pressure at 20 umol/kg administered repeatedly followed by infusion of 128 umol/kg for 90 secs in presence of reserpine; type: functional; in short: as §3
[16] = tested on: Rattus norvegicus; experiment: Hypertensive effect in Wistar rat assessed as increase in blood pressure at 20 umol/kg administered repeatedly after 15 mins in presence of reserpine; type: functional, organism-based; in short: as §3
[17] = tested on: Rattus norvegicus; experiment: Hypertensive effect in Wistar rat assessed as tachyphylaxis at 20 umol/kg administered repeatedly followed by infusion of 128 umol/kg for 90 secs in presence of reserpine; type: functional, organism-based; in short: as §3
[18] = species on record: Cavia porcellus; experiment: Agonist activity at alpha-adrenergic receptor in guinea pig aortic strip assessed as induction of contraction relative to norepinephrine; in short: as §2
[19] = species on record: Cavia porcellus; experiment: Agonist activity at alpha-adrenergic receptor in guinea pig aortic strip assessed as induction of contraction up to 3 x 10^-3 M in presence of phentolamine
[20] = tested on: Rattus norvegicus; experiment: Hypertensive effect in Wistar rat assessed as mean arterial pressure at 10 umol/kg in presence of reserpine; type: functional, Artery; in short: as §1
[21] = tested on: Rattus norvegicus; experiment: Hypertensive effect in Wistar rat assessed as mean arterial pressure at 1 umol/kg in presence of reserpine; type: functional, Artery; in short: as §1
[22] = Octanol-water partition coefficient, log P of the compound; type: physicochemical
[23] = target: Beta-2 adrenergic receptor (Cavia porcellus) (UniProt Q8K4Z4); conditions: Trachea
Beta-2 adrenergic receptor (Cavia porcellus), sequence (Q8K4Z4 whole entry, looked up): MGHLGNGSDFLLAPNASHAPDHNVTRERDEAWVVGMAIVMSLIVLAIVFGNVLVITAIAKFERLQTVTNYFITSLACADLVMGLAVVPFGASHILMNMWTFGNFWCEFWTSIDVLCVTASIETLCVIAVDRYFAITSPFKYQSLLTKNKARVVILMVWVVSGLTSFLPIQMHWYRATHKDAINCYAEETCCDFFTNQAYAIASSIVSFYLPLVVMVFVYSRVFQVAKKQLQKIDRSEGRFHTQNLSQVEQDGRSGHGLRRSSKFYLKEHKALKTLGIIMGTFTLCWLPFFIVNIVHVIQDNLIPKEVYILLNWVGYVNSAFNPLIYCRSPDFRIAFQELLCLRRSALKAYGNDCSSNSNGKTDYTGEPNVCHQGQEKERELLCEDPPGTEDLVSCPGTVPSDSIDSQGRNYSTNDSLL

[24] = target: Beta-2 adrenergic receptor (Cavia porcellus) (UniProt Q8K4Z4); conditions: Trachea; remark: listed apart in the source
[25] = tested on: Rattus norvegicus; experiment: Hypertensive effect in Wistar rat assessed as increase in heart rate at 1 nmol/kg (reference value: 1 +/- 0.1 beats/min); type: functional
In short: (§4)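 Intact rats; femoral or jugular vein cannulated. Doses of 1–1000 nmol/kg given as a 0.5 mL/kg iv saline bolus, each followed by a heparinized saline flush. Arterial pressure and heart rate taken from the oxygraph recording. A saline control was injected first. For the propranolol group, 1.0 mg/kg propranolol was given 5 min before 1.0 μmol/kg. Means ± SEM, n=3–4.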

[26] = tested on: Rattus norvegicus; experiment: Hypertensive effect in Wistar rat assessed as increase in heart rate at 10 nmol/kg (reference value: 1 +/- 0.1 beats/min); type: functional; in short: as §4
[27] = tested on: Rattus norvegicus; experiment: Hypertensive effect in Wistar rat assessed as increase in heart rate at 100 nmol/kg up to 1 min (reference value: 1 +/- 0.1 beats/min); type: functional; conditions: in the assay text read “up to 15 mins” for “up to 1 min”; in short: as §4
[28] = tested on: Rattus norvegicus; experiment: Hypertensive effect in Wistar rat assessed as increase in heart rate at 1000 nmol/kg (reference value: 1 +/- 0.1 beats/min); type: functional; in short: as §4
[29] = tested on: Rattus norvegicus; experiment: Hypertensive effect in Wistar rat assessed as increase in heart rate at 1000 nmol/kg in presence of propranolol (reference value: 1 +/- 0.1 beats/min); type: functional; in short: as §4
[30] = tested on: Rattus norvegicus; experiment: Hypertensive effect in Wistar rat assessed as change in mean arterial pressure at 1 nmol/kg (reference value: 7 +/- 2 mmHg); type: functional, Artery; in short: as §4
[31] = tested on: Rattus norvegicus; experiment: Hypertensive effect in Wistar rat assessed as change in mean arterial pressure at 10 nmol/kg (reference value: 7 +/- 2 mmHg); type: functional, Artery; in short: as §4
[32] = tested on: Rattus norvegicus; experiment: Hypertensive effect in Wistar rat assessed as change in mean arterial pressure at 100 nmol/kg up to 15 mins (reference value: 7 +/- 2 mmHg); type: functional, Artery; conditions: in the assay text read “up to 1 min” for “up to 15 mins”; in short: as §4
[33] = tested on: Rattus norvegicus; experiment: Hypertensive effect in Wistar rat assessed as change in mean arterial pressure at 1000 nmol/kg (reference value: 7 +/- 2 mmHg); type: functional, Artery; in short: as §4
[34] = tested on: Rattus norvegicus; experiment: Hypertensive effect in Wistar rat assessed as change in mean arterial pressure at 1000 nmol/kg in presence of propranolol (reference value: 7 +/- 2 mmHg); type: functional, Artery; in short: as §4
[35] = target: Beta-1 adrenergic receptor (Cavia porcellus) (UniProt B0FL73); experiment: Agonist activity at beta-1 adrenergic receptor in guinea pig atria assessed as effect on atrial rate relative to (R,S)-isoproterenol; conditions: Cardiac atrium
Beta-1 adrenergic receptor (Cavia porcellus), sequence (B0FL73 1-467): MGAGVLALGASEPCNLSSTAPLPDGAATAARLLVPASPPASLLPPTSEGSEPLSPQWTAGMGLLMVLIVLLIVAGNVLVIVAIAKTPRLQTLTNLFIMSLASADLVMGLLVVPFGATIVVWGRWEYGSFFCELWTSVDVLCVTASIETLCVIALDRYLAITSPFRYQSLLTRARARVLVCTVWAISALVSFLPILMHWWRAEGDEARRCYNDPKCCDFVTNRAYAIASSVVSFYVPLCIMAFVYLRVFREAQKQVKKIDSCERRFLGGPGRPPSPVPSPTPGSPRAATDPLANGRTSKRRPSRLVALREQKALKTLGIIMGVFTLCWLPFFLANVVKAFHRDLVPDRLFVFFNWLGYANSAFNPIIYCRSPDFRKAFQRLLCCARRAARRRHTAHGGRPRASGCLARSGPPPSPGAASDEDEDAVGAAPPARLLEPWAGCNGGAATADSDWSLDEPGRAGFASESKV
In short: (§5)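 Guinea pig atria (male, 400–900 g; some given reserpine 5.0 mg/kg ip 24 h before) in oxygenated bath at 37.0 °C, diastolic tension 1 g, steady beating reached first. Cumulative doses given 1 min apart. […] Points are means of ≥4 atria.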

[36] = target: Beta-1 adrenergic receptor (Cavia porcellus) (UniProt B0FL73); experiment: Agonist activity at beta-1 adrenergic receptor in guinea pig atria assessed as effect on force of atrial contraction relative to (R,S)-isoproterenol; conditions: Cardiac atrium; in short: as §5
[37] = target: Beta-1 adrenergic receptor (Cavia porcellus) (UniProt B0FL73); experiment: Ionotropic activity at beta-1 adrenergic receptor in guinea pig atria assessed as effect on atrial rate up to 3 x 10^-4 M in presence of propranolol; conditions: Cardiac atrium, in the assay text read “force of atrial contraction” for “atrial rate”
In short: (§6)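 Cumulative dosing of guinea pig atria up to 3×10⁻⁴ M with 10⁻⁶ M propranolol in the bath, at 37.0 °C with 1 g diastolic tension.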

[38] = target: Beta-1 adrenergic receptor (Cavia porcellus) (UniProt B0FL73); experiment: Positive chronotropic activity at beta-1 adrenergic receptor in guinea pig atria assessed as effect on force of atrial contraction up to 3 x 10^-4 M in presence of propranolol; conditions: Cardiac atrium, in the assay text read “atrial rate” for “force of atrial contraction”; in short: as §6
[39] = target: Beta-2 adrenergic receptor (Cavia porcellus) (UniProt Q8K4Z4); experiment: Agonist activity at beta-2 adrenergic receptor in guinea pig trachea assessed as tracheal relaxation relative to (R,S)-isoproterenol; design: Activity: scale not given: the % may be the effect or the level left
In short: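 Tracheal chain from male guinea pig (some reserpine-pretreated, 5.0 mg/kg ip 24 h before), equilibrated 30 min at 1 g tension and contracted with 3.0×10⁻⁶ M methacholine for 10 min.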

[40] = species on record: Cavia porcellus; experiment: Ratio of relative activity for guinea pig beta-2 adrenergic receptor to relative activity for guinea pig beta-1 adrenergic receptor
[41] = target: Beta-2 adrenergic receptor (Cavia porcellus) (UniProt Q8K4Z4); experiment: Agonist activity at beta-2 adrenergic receptor in guinea pig trachea assessed as tracheal relaxation in presence of propranolol
[42] = target: Beta-1 adrenergic receptor (Cavia porcellus) (UniProt B0FL73); conditions: Cardiac atrium
[43] = target: Beta-1 adrenergic receptor (Cavia porcellus) (UniProt B0FL73); conditions: Cardiac atrium; remark: listed apart in the source
[44] = tested on: Felis catus; experiment: Inhibition of isoproterenol-induced tachycardia in cat at 100 ug/kg; type: functional

- Ki [1]: 20 µM
Structure (SMILES): N[C@@H](Cc1ccc2[nH]cnc2c1)C(=O)O

- ED50 [13]: 8 µM
- Activity [18]: 41%
- Activity [19]: inactive
Structure (SMILES): NCC(O)c1ccc2[nH]cnc2c1 (racemic)
- Activity [2]: 98 mmHg
- Activity [3]: 82 mmHg
- Activity [4]: 46 mmHg
- Activity [5]: 48 mmHg
- Activity [6]: 8 mmHg
- Activity [7]: 9 mmHg
- Activity [8]: 39 mmHg
- Activity [9]: 40 mmHg
- Activity [10]: -4 mmHg
- Activity [11]: -5 mmHg
- Activity [12]: 40%
- Activity [14]: 150 mmHg
- Activity [15]: 150 mmHg
- Activity [16]: inactive
- Activity [17]: inactive
- Activity [20]: 70 mmHg
- Activity [21]: 73 mmHg

Structure (SMILES): Oc1ccccc1O [CATECHOL]
- logP [22]: 0.88

- ED50 [23]: 7.8 ×10⁻⁸ M
- pD2 [23]: 7.1
- ED50 [24]: 2.1 ×10⁻⁸ M
Structure (SMILES): CC(C)NCC(O)c1ccc(O)c(O)c1 (racemic)

- %max [35]: 50%
- Activity [35]: 0.355%
- %max [36]: 33%
- Activity [37]: inactive
- Activity [38]: inactive
- %max [39]: 58%
- Activity [39]: 4.79%
- Ratio [40]: 13.5
- fold change (FC) [41]: 2
- ED50 [42]: 6.2 µM
- pD2 [42]: 5.21
- ED50 [43]: 3.8 µM
- pD2 [43]: 5.42
- ED50 [23]: 1.6 µM
- pD2 [23]: 5.78
Structure (SMILES): CC(C)NCC(O)c1ccc2[nH]cnc2c1 (racemic)
- Activity [25]: 1 bpm
- Activity [26]: 12 bpm
- Activity [27]: 65 bpm
- Activity [28]: 59 bpm
- Activity [29]: 13 bpm
- Activity [30]: 4 mmHg
- Activity [31]: -6 mmHg
- Activity [32]: -12 mmHg
- Activity [33]: -30 mmHg
- Activity [34]: 3 mmHg

Structure (SMILES): CC(C)NCC(O)c1ccc2[nH]c(=O)[nH]c2c1 (configuration not stated)
- inhibition in vivo at 0.1 mg/kg [44]: 35%

- ED50 [13]: 1.1 µM
Structure (SMILES): NC[C@H](O)c1ccc(O)c(O)c1
